This note sets out measurements from PubChem BioAssay AID617 (SRMLSC, 2007).

In general, IC50 refers to the midpoint of a concentration-inhibition curve.

The test concerns E. coli BW25113 ΔtolC growth inhibition, OD615. The test is described as follows: growth inhibitors of E. coli tolC mutant, dose response, strain BW25113 ΔtolC::kan (AID 617). An outline of the steps:
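Test system: E. coli BW25113 ΔtolC::kan bacteria | Amount: 1:1000 diluted subculture inoculum | Medium: LB plus kanamycin | Timing: 20 h exposure at 37 °C | Signal: Absorbance at 615 nm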
Regarding `Clc1ccc(Cl)c(-c2nn3c(COc4ccccc4)nnc3s2)c1`, the IC50 is 0.78 µM.
For the compound `COc1ccc2c(c1)sc1nc(-c3ccccc3)cn12`, the IC50 is 12.2 µM.
Next, `COc1ccc(NS(=O)(=O)c2ccc3c(c2)Cc2ccccc2-3)cn1`: 10.7 µM.
For the compound `C=C(C)COc1ccc(-c2nc(N)ncc2-c2ccc(OC)cc2)c(O)c1`, the half-inhibitory concentration (IC50) was 10.2 µM.
The figure for `O=C(Oc1ccccc1)c1cc2ccccc2o1` is 23.1 µM; for `CC(=O)c1c(C)n([O-])c2ccccc2[n+]1=O` it is 3.89 µM; for `Clc1ccc(COC(Cn2ccnc2)c2ccc(Cl)cc2Cl)c(Cl)c1` (centres undefined) it is 3.22 µM.
The figure for `CCn1nc(-c2cccs2)nc2c(=O)n(C)c(=O)nc1-2` is 1.92 µM; for `Cc1ccccc1Cn1nc(C)c(NC(=O)c2noc3c2CC(C(C)(C)C)CC3)c1C` (centres undefined) it is 9.29 µM.
Next, `CCOc1cc(S(=O)(=O)N2CCN(Cc3ccccc3)CC2)ccc1Br`: 19.3 µM.
As to `O=C(Nc1cccc(Cl)c1)N(CCCN1CCOCC1)Cc1ccccc1F`, the IC50 was 7.19 µM.
Next, `c1ccc(CN(Cc2ccco2)C(c2ccncc2)c2nnnn2C2CCCC2)cc1` (centres undefined): 13.2 µM.
The figure for `O=C(NCc1ccc2c(c1)OCO2)c1ccc(-c2ccc(Cl)cc2)o1` is 5.02 µM.
Next, `COc1ccc(C2(O)CC3CCC(C2)N3c2nc(C)cc(C)c2C#N)cc1` (centres undefined): 24.6 µM; `Brc1ccc(CSc2nnc(-c3cnccn3)n2Cc2ccco2)cc1`: 63.4 µM; `Cc1c(NC(=O)Nc2ccc(Cl)c(Cl)c2)c(=O)n(-c2ccccc2)n1C`: 39.6 µM.
Consider `COc1ccccc1C1CC(c2ccc(Cl)cc2)Nc2ncnn21` (centres undefined), for which the IC50 is 15.1 µM.
The figure for `COc1ccc(-n2c(C)cc(C(=O)COC(=O)Cn3cnc4ccccc43)c2C)cc1` is 3.33 µM; for `COc1ccc2nc(NC(=O)C3COc4ccccc4O3)sc2c1` (centres undefined) it is 14.5 µM; for `COc1ccccc1C(=O)Nc1nnc(-c2ccc3c(c2)CCCC3)o1` it is 6.32 µM.
For `N#Cc1cn(Cc2ccccc2)c2ccccc12`, the IC50 was 15.3 µM.
The figure for `Cc1ccc2oc(=O)n(Cc3ccccc3OC(C)C)c2c1` is 9 µM; for `CC(C)(C)n1nnnc1C(c1cccs1)N1CCCc2ccccc21` (centres undefined) it is 13.6 µM.
Next, `Cc1ccc(NC(=O)c2nnn(-c3cc(C)cc(C)c3)c2N)cc1`: 21.9 µM; `N#CCSc1nc2c(c(C3CC=CCC3)c1C#N)CCC2` (centres undefined): 12.9 µM; `C=CCn1cc(C(=O)NCc2ccco2)c(=O)c2cc(S(=O)(=O)N3CCCCCC3)ccc21`: 16.1 µM.
On to `O=S(=O)(Nc1ccc2oc(-c3ccccc3)nc2c1)c1ccccc1`, for which the half-inhibitory concentration (IC50) was 9.38 µM.
For `Fc1cccc(-c2cc3nc4c(c(N5CCOCC5)n3n2)CCCC4)c1`, the IC50 was 18.4 µM.
The figure for `Cc1cc(=O)[nH]c(SCC(=O)Nc2nc(-c3ccccc3)cs2)n1` is 4.48 µM.
Next, `Cn1cccc1C(=O)Nc1nc(-c2ccccn2)cs1`: 2.42 µM; `c1ccc(CCN2CCN(c3ncnc4c3cnn4-c3ccccc3)CC2)cc1`: 10.6 µM.
The figure for `CCNc1nc(NC(C)C)nc(N(C#N)Cc2ccccc2)n1` is 18.1 µM; for `CCOC(=O)Cc1csc(NC(=O)c2ccc(S(=O)(=O)N3CCCCC3)cc2)n1` it is 91.3 µM; for `CCOc1ccc(N(CC(=O)Nc2ccc(C)c(C)c2)S(=O)(=O)c2c(C)noc2C)cc1` it is 15.5 µM.
Consider `O=C(Nc1sc2c(c1C(=O)O)CCC2)c1cccs1`, for which the 50% inhibitory concentration (IC50) is 13.8 µM.
On to `c1ccc(N2CCN(c3ncnc4c3oc3ccccc34)CC2)cc1`, for which the IC50 is 40.5 µM.
For `COc1cc(Cc2cnc(N)nc2N)cc(OC)c1OC`, the IC50 was 0.34 µM.
For the compound `CCOC(=O)N1CCC(Nc2nc3ccccc3nc2NS(=O)(=O)c2ccc(Cl)cc2)CC1`, the IC50 is 5.49 µM.
Next, `COc1cccc(N2CCN(CC(=O)Nc3nc4c(s3)CC(C)CC4)CC2)c1` (centres undefined): 10.4 µM.
Next, `CC1(C)CC(=O)C=C(NCCN2CCN(C(=O)Nc3ccc(Cl)c(Cl)c3)CC2)C1`: 20.3 µM.
Next, `CCCOc1ccc2c3c(c(=O)oc2c1OCCC)CCC3`: 14.5 µM; `O=C(Nc1ccn(Cc2ccc(Cl)cc2)n1)c1ccc2c(c1)OCO2`: 7.31 µM; `CSc1nc(N2CCOCC2)c2c3c(sc2n1)CCCC3`: 11.9 µM.
For the compound `C/C(CCc1oc2ccccc2c1-c1ccc(C)o1)=N/O`, the IC50 is 14.2 µM.
Next, `O=C(Nc1nnc(-c2ccccc2Cl)o1)c1cccnc1`: 16.7 µM; `COc1ccc(OCC(O)CNc2ccc(Br)cc2)cc1` (centres undefined): 12.7 µM; `O=C(NCc1ccc2c(c1)OCO2)c1ccc(COc2cccc(Cl)c2)o1`: 7.25 µM.
The figure for `Cc1cccc(-n2ncc3c(N4CC(C)CC(C)C4)ncnc32)c1` (centres undefined) is 12.2 µM; for `COc1ccccc1-c1cc(C(=O)NCc2ccccc2)no1` it is 17.1 µM; for `CC(C)COc1ccc(-c2nnc(-c3ccco3)o2)cc1` it is 40.6 µM.
The figure for `Cc1ccc2c(c1)c1c(n2CC(O)Cn2c(C)nc3ccccc32)/C(=N\O)CCC1` (centres undefined) is 26.1 µM; for `N=C(N)c1c(O)n(C2CCCCC2)c(=O)n(C2CCCCC2)c1=O` it is 5.79 µM; for `C=CCOC(=O)C(C#N)c1nc2ccccc2nc1N1CCN(Cc2ccccc2)CC1` (centres undefined) it is 17.2 µM.
As to `Cc1ccccc1C1=NCC(=O)N(CC(=O)NCc2ccco2)c2sc3c(c21)CCCC3`, the half-inhibitory concentration (IC50) is 28.6 µM.
Next, `O=C(Nc1ccc(Cl)cc1)N1CCC(c2nc(-c3cccs3)no2)CC1`: 6.4 µM; `CCc1cccc(NC(=O)c2ccc(NS(=O)(=O)c3c(C)noc3C)cc2)c1`: 7.16 µM; `CCN(C1CCCCC1)S(=O)(=O)c1ccc(OC)c(C)c1`: 16.9 µM.
The figure for `Cc1cccc2cc(CN(Cc3ccco3)C(=O)NC3CCCCC3)c(=O)[nH]c12` is 14.9 µM; for `O=c1c2c(nc3c(-c4cccc5ccccc45)c[nH]n13)CCC2` it is 7 µM; for `Cc1c(CCC(=O)O)c(=O)oc2cc3occ(-c4ccc(F)cc4)c3cc12` it is 5.48 µM.
The figure for `N#Cc1nc(-c2ccc(OCc3ccccc3)cc2)oc1NCCCN1CCOCC1` is 25.9 µM; for `O=C(CSc1nnc(Cc2cccs2)n1Cc1ccco1)Nc1ccc(Br)cc1` it is 5.74 µM.
For `Cc1ccc(-c2nnc(SCC(=O)N3CC(C)CC(C)C3)o2)cc1C` (centres undefined), the half-inhibitory concentration (IC50) was 12.9 µM.
The figure for `O=C1OC(c2ccc(O)cc2)(c2ccc(O)cc2)c2ccccc21` is 4.01 µM; for `c1ccc(CSc2nnc(-c3ccco3)c(-c3ccco3)n2)cc1` it is 11.1 µM; for `CC(C)C1O/C(=N/C(=O)Nc2ccc(Cl)c(Cl)c2)NC1=O` (centres undefined) it is 2.07 µM.
For `COc1cccc2sc(Nc3nc(-c4ccccn4)cs3)nc12`, the IC50 was 1.79 µM.
The figure for `Fc1ccc(Cn2nnnc2C(c2cccs2)N2CCCCCC2)cc1` (centres undefined) is 10.5 µM; for `CCOC(=O)c1sc(NC(=O)CSc2n[nH]c(-c3ccccc3)n2)c(C#N)c1C` it is 1.69 µM; for `COc1ccc2nc3c(cc2c1)c(NC(=O)c1cccs1)nn3CC(C)C` it is 9.28 µM.
Consider `CC1CCCCC1n1c(=S)[nH]c2ccccc2c1=O` (centres undefined), for which the IC50 is 5.91 µM.
On to `COc1ccc(CN(Cc2cc3cc4c(cc3[nH]c2=O)OCO4)C(=O)NC2CCCCC2)cc1`, for which the IC50 was 20.2 µM.
Next, `O=C(Nc1ccccc1)Nc1ccc(S(=O)(=O)N2CCCCC2)cc1`: 10.3 µM; `CCn1cc(C(=O)NCc2ccc3c(c2)OCO3)c(=O)c2cc(F)c(N3CCN(C)CC3)cc21`: 2.8 µM; `O=C(Nc1nc2n(n1)C(c1ccc(Cl)cc1)CC(c1ccc(Cl)cc1)N2)c1ccco1` (centres undefined): 4.7 µM.
Next, `Cc1cc(-c2ccco2)c(C#N)c2nc3ccccc3n12`: 9.09 µM.
As for `CS(=O)c1nc(-c2ccc(Br)cc2)cc(-c2ccccc2)c1C#N` (centres undefined), the half-maximal inhibitory concentration (IC50) is 10.4 µM.
Next, `COc1ccc(-c2nc(-c3cccs3)c(-c3cccs3)[nH]2)cc1O`: 6.09 µM; `O=c1[nH]c(=O)n(C2CCCCCC2)c(O)c1C=NCc1ccc(F)cc1`: 14.6 µM; `CC1(C)C(=O)OC(c2cc(Br)ccc2O)C(C)(C)C1=O` (centres undefined): 15.4 µM.
Next, `C(=C\c1ccccc1)/CSc1nnc(-c2ccccn2)n1Cc1ccco1`: 12 µM; `Cc1cc(C)c2cc(CN(CCO)C(c3nnnn3Cc3ccc(F)cc3)C(C)C)c(=O)[nH]c2c1` (centres undefined): 21.7 µM; `Brc1ccc(CSc2nnc(-c3ccccn3)n2Cc2ccco2)cc1`: 9.85 µM.
The figure for `C=C(C)COc1ccc(-c2ncncc2Oc2ccc(OC)cc2)c(O)c1` is 14 µM; for `Cc1onc(-c2ccccc2)c1C(=O)OCC(=O)c1ccccc1` it is 24.2 µM; for `CCn1c(SCC(=O)Nc2nc(-c3ccccc3)cs2)nnc1-c1ccccc1O` it is 6.69 µM.
Take `Brc1cccc(C2CC(c3ccccc3)n3nnnc3N2)c1` (centres undefined): the IC50 is 23.7 µM.
Next, `CCc1cc2cc(C(=O)N3CCN(Cc4ccccc4)CC3)sc2s1`: 10.3 µM; `Cc1nn(Cc2ccccc2)c(C)c1C(=O)OCC(=O)c1cc(C)n(C2CC2)c1C`: 11.3 µM.
`N=c1n(CCN2CCOCC2)c2ccccc2n1CC(=O)c1ccc(Cl)c(Cl)c1`: the IC50 is 27.1 µM.
Regarding `Cc1ccnc(N2CCC(C(=O)Nc3cccc(C(F)(F)F)c3)CC2)n1`, the IC50 is 82.2 µM.
As to `COc1cccc(NC(=O)N2CCN(c3cccc(C)c3C)CC2)c1`, the concentration for half-maximal inhibition (IC50) is 13.4 µM.
Next, `CCOc1ccc(-c2nc(C#N)c(N3CCCCCC3)o2)cc1`: 12.7 µM.
With `CN1CCCN(C(=O)Cc2c(Cl)cccc2Cl)c2nc3ccccc3nc21`, the 50% inhibitory concentration (IC50) is 13.1 µM.
The figure for `Cc1cc(N2CCN(c3ccccc3)CC2)nc(-c2ccccc2)n1` is 14.3 µM; for `CCCCNC(=O)c1sc(=S)n2c1[nH]c(=O)c1ccccc12` it is 0.54 µM; for `CCCCN(CCCC)C(=O)CSc1nnc(-c2cc(OC)c(OC)c(OC)c2)o1` it is 27.7 µM.
The figure for `O=C(O)c1cc(Cl)c2ccccc2c1O` is 10.1 µM; for `CCOc1ccc2nc(NC(=O)C(CC)Sc3nc(C)cc(=O)[nH]3)sc2c1` (centres undefined) it is 12.1 µM.
